Source: PubChem BioAssay (Broad Institute)
Compounds with a hit are over-represented: about 2.8% of the library has one in this group of screens.
SIRT5 inh: blocks human SIRT5 desuccinylation of peptide; Purified SirT5, succinyl-peptide AMC, trypsin-coupled fluorescence; hit rate 1.1% among 330,000; Q9NXA8; inhibition, % at 15 µM; in the data active = inhibition above about 15%; inconclusive = no clear call, values can overlap the other calls
DENV2 CPE rescue: DENV2-induced cell death inhibition | DENV2-infected cells, cytopathic effect rescue, plate reader | CPE inhibition, % at 9.99 µM | hit rate 1.7% among 350,000 | AID 651640; in the data active = CPE inhibition above about 20%, passing the limit was not always enough; inconclusive = no clear call, values can overlap the other calls; tested in BHK-21 cells;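 also: 0% = median of neutral control wells and 100% = median of positive control wells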
E-sel inducer: induces E-selectin expression in human endothelial cells; P16581; HUVEC E-selectin immunofluorescence imaging; normalized: neutral wells 0, TNF-alpha wells 100; activation, % at 7.58 µM; hit rate 0.37% among 260,000;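 active = mean E-selectin-positive cell signal at least 10% of the positive control, reached in at least 60% of replicates, without over 20% cell loss; inconclusive = no rule given, readout overlaps actives, possibly toxicity-flagged; inactive = the rest, including those meeting only one limit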
Target sequence (P16581 whole entry, looked up): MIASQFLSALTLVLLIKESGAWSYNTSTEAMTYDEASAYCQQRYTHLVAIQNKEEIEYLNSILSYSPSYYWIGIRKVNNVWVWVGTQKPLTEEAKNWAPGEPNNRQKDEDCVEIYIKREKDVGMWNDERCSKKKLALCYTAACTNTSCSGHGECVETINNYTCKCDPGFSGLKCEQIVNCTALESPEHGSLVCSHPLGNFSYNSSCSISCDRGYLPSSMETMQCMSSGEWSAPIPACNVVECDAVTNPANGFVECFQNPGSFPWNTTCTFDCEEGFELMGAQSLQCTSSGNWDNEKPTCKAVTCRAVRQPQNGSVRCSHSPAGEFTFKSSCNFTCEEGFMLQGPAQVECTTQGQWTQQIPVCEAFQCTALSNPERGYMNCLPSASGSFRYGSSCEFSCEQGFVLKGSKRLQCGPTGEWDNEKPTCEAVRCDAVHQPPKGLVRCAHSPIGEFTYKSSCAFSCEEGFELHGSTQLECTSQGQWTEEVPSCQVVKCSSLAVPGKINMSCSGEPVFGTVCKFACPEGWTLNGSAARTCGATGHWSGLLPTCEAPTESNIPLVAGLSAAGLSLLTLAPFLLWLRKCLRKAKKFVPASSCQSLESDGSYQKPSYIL
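Test system: HUVEC | Signal: Immunofluorescence imaging | Read-out: Percent E-selectin-positive cells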
* marks the source's active call; other numbers are inactive results; ? = inconclusive; nt = no result shown.

SMILES	SIRT5 inh	DENV2 CPE rescue	E-sel inducer
Cc1cc(F)cc(-c2cc(C(=O)NCC3CCCCC3)[nH]n2)c1	0	27*	0
COc1ccccc1-c1csc(C(C)(O)c2ccccc2)n1 (stereo unspecified)	16*	-10	0
O=C(Cc1cccc(NC(=O)C2CCN(C(=O)C3CCCC3)CC2)c1)Nc1cccc(C(=O)N2CCCC2)c1	nt	-13	0
C[C@H]1CN([C@@H](C)CO)C(=O)c2cccc(NC(=O)CCCCCC(=O)Nc3ccccc3N)c2O[C@H]1CN(C)S(=O)(=O)c1cccs1	6	55*	0
COc1ccc2c3c(n(C)c2c1)[C@H](CO)N(C(=O)C1CCCC1)CC31CCN(C(=O)CN(C)C)CC1	-1	2	0
Cc1cccc(C(O)c2ncc(-c3ccccc3Cl)[nH]2)c1C (stereo unspecified)	nt	1	1
COc1cccc(C#Cc2ccc([C@H]3[C@@H](CO)N(C(=O)C4CC4)[C@H]3C#N)cc2)c1	4	-2	0
C[C@H](CO)N1C[C@H](C)[C@H](CN(C)C(=O)CCCN(C)C)OCCCC[C@H](C)Oc2ccc(NS(=O)(=O)c3ccc(Cl)cc3)cc2C1=O	-6	41*	0
CCCC(=O)Nc1ccc2c(c1)C(=O)N(C)[C@H]1CC[C@@H](CC(=O)NCc3ccccc3F)O[C@H]1CO2	nt	?	0
C[C@@H]1CN([C@@H](C)CO)S(=O)(=O)c2ccc(C#CC3CC3)cc2O[C@H]1CN(C)C(=O)Cc1ccncc1	-1	-13	0
COc1cccc(-c2ccc([C@@H]3[C@H](CO)N4CCCCN(C(=O)c5ccc(F)cc5)C[C@@H]34)cc2)c1	6	41*	0
O=C(NCC1CCCCC1)[C@@H]1[C@@H](CO)[C@@H]2Cn3c(cccc3=O)[C@H]1N2C(=O)c1cccnc1	nt	nt	0
C[C@@H]1CN([C@@H](C)CO)C(=O)c2cc(NS(C)(=O)=O)ccc2O[C@@H](C)CCCCO[C@@H]1CN(C)S(=O)(=O)c1ccc(Cl)cc1	-4	20*	0
C[C@@H]1CN([C@@H](C)CO)C(=O)c2cc(NC(=O)Nc3ccc(F)cc3)ccc2O[C@@H]1CN(C)S(=O)(=O)c1cccs1	10	0	161*
C[C@H]1CN([C@@H](C)CO)C(=O)c2cc(C#CC3CC3)cnc2O[C@H]1CN(C)C(=O)C1CCCCC1	nt	nt	0
Cc1noc(C)c1S(=O)(=O)Nc1ccc2c(c1)C(=O)N([C@@H](C)CO)C[C@H](C)[C@H](CN(C)S(=O)(=O)c1ccccc1)OCCCC[C@H](C)O2	1	3	0
COc1cccc(-c2ccc([C@@H]3[C@@H](CO)N4CCCCN(S(=O)(=O)c5cn(C)cn5)C[C@H]34)cc2)c1	10	73*	1
C[C@H](CO)N1C[C@H](C)[C@@H](CN(C)Cc2cncnc2)Oc2ncc(C#Cc3ccccn3)cc2C1=O	1	2	0
Cc1noc(C)c1S(=O)(=O)N(C)C[C@H]1OCCCC[C@@H](C)Oc2ccc(NS(=O)(=O)c3ccc(F)cc3)cc2C(=O)N([C@@H](C)CO)C[C@H]1C	nt	-12	nt
COCC(=O)N1C[C@H](C)[C@@H](OC)CN(C)C(=O)c2cc(NC(=O)c3ccc(OC)cc3)ccc2OC[C@@H]1C	-7	-5	1
CN(C)CC(=O)N1CC(=O)N2[C@H](CO)[C@@H](c3ccc(-c4ccc(C#N)cc4)cc3)[C@H]2C1	-1	-5	0
COc1cccc(NC(=O)N2CC(=O)N3[C@@H](CO)[C@@H](c4ccc(C#CCC5CCCC5)cc4)[C@@H]3C2)c1	17*	1	0
C[C@H]1CN([C@@H](C)CO)C(=O)c2cc(NC(=O)CCCN(C)C)ccc2O[C@@H]1CN(C)C(=O)NC1CCCCC1	-6	3	0
O=C1[C@H]2[C@@H](c3ccccc3)N[C@]3(CCCN(Cc4ccccc4)C3=O)[C@H]2C(=O)N1Cc1ccccc1	6	-8	nt
O=C(Nc1cc(S(=O)(=O)N2CCOCC2)ccc1N1CCCC1)c1cc(=O)[nH]c2ccccc12	1	-4	nt
SMILES	SIRT5 inh	DENV2 CPE rescue	E-sel inducer
O=C(c1ccncc1)N1C[C@@H]2[C@H](c3ccccc31)[C@H](CO)N2C(=O)Nc1cccc(F)c1	18*	3	0
C[C@@H]1CN([C@@H](C)CO)C(=O)c2cc(-c3cccc(C#N)c3)cnc2O[C@@H]1CN(C)C(=O)C1CCC1	5	-5	0
CCC/C(=C1/c2ccccc2C(=O)N1c1ccccc1)c1ccc2c(c1)OCCO2	0	-1	1
CC(C)C#Cc1ccc([C@H]2[C@@H](C#N)N(C(=O)CN(C)C)[C@@H]2CO)cc1	2	1	0
CC(C)CC#Cc1ccc2c(c1)O[C@H](CN(C)S(=O)(=O)c1ccc(F)cc1)[C@H](C)CN([C@@H](C)CO)S2(=O)=O	15	4	-2
CC(C)NC(=O)CSCc1cccc(Br)c1	19*	2	nt
Cc1ccc(NC(=O)CN(C)CC(=O)Nc2cccc(F)c2)cc1S(=O)(=O)N1CCCCCC1	-4	-2	4
CSc1ccc(-c2ccco2)nn1	0	2	4
C[C@@H]1CN([C@@H](C)CO)C(=O)c2cc(NS(=O)(=O)c3ccc(F)cc3)ccc2O[C@H]1CN(C)S(=O)(=O)c1cccs1	0	46*	1
Cc1ccc(NC(=O)N2CCCC2)cc1Cl	0	-4	nt
